Assay [1] deals with Prostaglandin G/H synthase 2 (Ovis aries, UniProt P79208). The assay is described as follows: Inhibition of sheep placental COX2 by liquid scintillation counter. In short, it runs like this:
(§1)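 Enzymes used were ram seminal vesicle COX-1 and sheep placenta COX-2 (70% pure), 2 units each, in 0.1 M Tris-HCl pH 7.5 with 1 mM hematin and 2 mM phenol. Sample was preincubated 2 min at 37 °C, then 51.4 µM [1-14C]arachidonic acid was added for 2 min at 37 °C. Extraction used hexane-EtOAc (2:1); PGE2 was measured by radioimmunoassay with scintillation counting. IC50 came from duplicate four-point titration.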

The target in assay [2] is T1, Prostaglandin G/H synthase 1 (Ovis aries) (UniProt P05979).
T1 sequence (whole entry): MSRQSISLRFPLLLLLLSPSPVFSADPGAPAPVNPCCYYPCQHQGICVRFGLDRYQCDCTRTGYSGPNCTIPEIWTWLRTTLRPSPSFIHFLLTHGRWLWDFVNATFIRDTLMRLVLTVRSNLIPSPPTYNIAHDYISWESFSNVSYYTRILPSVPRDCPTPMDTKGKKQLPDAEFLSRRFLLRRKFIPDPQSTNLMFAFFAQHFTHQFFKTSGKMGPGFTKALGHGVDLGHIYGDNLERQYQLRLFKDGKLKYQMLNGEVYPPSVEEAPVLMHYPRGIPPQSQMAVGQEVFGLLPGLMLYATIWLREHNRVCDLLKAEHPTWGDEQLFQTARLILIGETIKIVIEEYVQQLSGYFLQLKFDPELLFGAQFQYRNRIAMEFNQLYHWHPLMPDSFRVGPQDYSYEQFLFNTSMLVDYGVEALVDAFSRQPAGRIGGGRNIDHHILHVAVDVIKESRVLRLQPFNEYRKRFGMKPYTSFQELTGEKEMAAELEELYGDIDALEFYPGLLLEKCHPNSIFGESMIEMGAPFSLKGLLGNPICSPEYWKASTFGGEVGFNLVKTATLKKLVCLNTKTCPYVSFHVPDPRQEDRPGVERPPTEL
The experiment in a line: Inhibition of COX1 from ram seminal vesicles at 10 ug/ml by liquid scintillation counter.

The target of assay [3] is T2, Prostaglandin G/H synthase 1 (Ovis aries, UniProt P05979).
T2 sequence (P05979 whole entry): T1 sequence (whole entry)
The experiment in a line: Inhibition of COX1 from ram seminal vesicles by liquid scintillation counter. The procedure, abridged:
as §1

Assay [4] can be described thus: Inhibition of sheep placental COX2 by liquid scintillation counter.
The test system of assay [5] is Prostaglandin G/H synthase 2 (Ovis aries). The experiment in a line: Inhibition of sheep placental COX2 at 10 ug/ml by liquid scintillation counter.

Prostaglandin G/H synthase 2, sequence (P79208 whole entry, looked up): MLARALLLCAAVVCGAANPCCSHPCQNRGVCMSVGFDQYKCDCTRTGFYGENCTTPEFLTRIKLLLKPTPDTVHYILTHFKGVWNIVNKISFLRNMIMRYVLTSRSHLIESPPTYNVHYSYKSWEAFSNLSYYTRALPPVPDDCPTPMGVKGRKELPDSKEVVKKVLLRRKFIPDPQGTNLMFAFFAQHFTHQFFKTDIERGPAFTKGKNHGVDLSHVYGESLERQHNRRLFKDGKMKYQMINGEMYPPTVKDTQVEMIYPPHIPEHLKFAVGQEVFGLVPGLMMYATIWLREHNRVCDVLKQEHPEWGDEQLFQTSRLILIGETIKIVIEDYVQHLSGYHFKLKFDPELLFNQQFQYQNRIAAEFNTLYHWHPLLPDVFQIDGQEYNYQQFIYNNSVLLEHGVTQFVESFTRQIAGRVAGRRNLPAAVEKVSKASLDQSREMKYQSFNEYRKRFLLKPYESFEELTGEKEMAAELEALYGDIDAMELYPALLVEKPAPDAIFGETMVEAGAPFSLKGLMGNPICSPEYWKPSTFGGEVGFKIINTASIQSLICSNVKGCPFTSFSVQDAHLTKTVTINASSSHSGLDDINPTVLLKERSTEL

For `CC(C)(O)[C@@H](O)CC[C@@H](C(=O)O)[C@H]1CC[C@@]2(C)C3=C(CC[C@]12C)[C@@]1(C)CCC(=O)C(C)(C)[C@@H]1CC3` [FOMITOPINIC ACID A], it took 1.15 µM to reach half-maximal inhibition in assay [1] (IC50). The inhibition (usually how much of the control response was suppressed) in assay [2] was found to be 18.1%.

Turning to `C=C(CC[C@@H](C(=O)O[C@@H]1OC[C@@H](O)[C@H](O)[C@H]1O)[C@H]1CC[C@@]2(C)C3=C(CC[C@]12C)[C@@]1(C)CCC(=O)C(C)(C)[C@@H]1CC3)C(C)C` [FOMITOSIDE D], the concentration for half-maximal inhibition (IC50) (as a rule, the concentration that inhibits the measured activity by half) in assay [1] was determined as 2390 µM; in assay [3] it was 3330 µM.

On to `C=C(CC[C@@H](C(=O)O[C@@H]1OC[C@@H](O)[C@H](O)[C@H]1O)[C@H]1CC[C@@]2(C)C3=C(CC[C@]12C)[C@@]1(C)CC[C@@H](OC(C)=O)C(C)(C)[C@@H]1CC3)C(C)C`, for which, in assay [2], the inhibition came to 21.7%. In assay [4], this compound gave an INH of 1.85 ×10⁻⁵ M.

For the compound `CC(=O)O[C@@H]1CC[C@]2(C)C3=C(CC[C@H]2C1(C)C)[C@]1(C)CC[C@H]([C@@H](C/C=C/C(C)(C)O)C(=O)O[C@@H]2OC[C@@H](O)[C@H](O)[C@H]2O)[C@@]1(C)CC3` [FOMITOSIDE E], the IC50 in assay [1] worked out at 0.15 µM. In assay [2], this compound displayed an inhibition of 57.2%.

`CC(=O)O[C@@H]1CC[C@]2(C)C3=C(CC[C@H]2C1(C)C)[C@]1(C)CC[C@H]([C@@H](CCC=C(C)C)C(=O)O[C@@H]2OC[C@@H](O)[C@H](O)[C@H]2O)[C@@]1(C)CC3` [FOMITOSIDE F] had an IC50 in assay [1] of 1.13 µM. In assay [2], this compound returned an inhibition of 27.5%.

In assay [5], `COC(=O)CC(C)(O)CC(=O)O[C@@H]1CC[C@]2(C)C3=C(CC[C@H]2C1(C)C)[C@]1(C)CC[C@H]([C@@H](CCC=C(C)C)C(=O)O[C@@H]2OC[C@@H](O)[C@H](O)[C@H]2O)[C@@]1(C)CC3` (some centres undefined) [FOMITOSIDE H] came in with an inhibition of 70.1%. Further, the IC50 in assay [3] turned out to be 73.9 µM.

Take `CC(C)=CCC[C@@H](C(=O)O[C@@H]1OC[C@@H](O)[C@H](O)[C@H]1O)[C@H]1CC[C@@]2(C)C3=C(CC[C@]12C)[C@@]1(C)CCC(=O)C(C)(C)[C@@H]1CC3` [FOMITOSIDE C]: the IC50 came out at 5110 µM in assay [1] and 1910 µM in assay [3].

These data come from ChEMBL document CHEMBL1142564, “Lanostane triterpenoids and triterpene glycosides from the fruit body of Fomitopsis pinicola and their inhibitory activity against COX-1 and COX-2” (J Nat Prod, 2005).
